Source: ChEMBL document CHEMBL3526154, “Metabolism, pharmacokinetics, tissue distribution, and stability studies of the prodrug analog of an anti-hepatitis B virus dinucleoside phosphorothioate” (Drug Metab Dispos, 2012)

Tests used:
Liver [1] = assay: Drug level in human liver S9 fraction treated with Rp,Sp-dinucleotide-2 at 10 uM by LC/MS analysis; type: ADME, subcellular; conditions: s9, 10 µM
How it was run: (§1)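 Pooled human liver S9 (1 mg/ml), alamethicin-treated (10 μg/ml, 15 min on ice), with NADPH 1.3 mM, UDP-GlcUA 5 mM in 1× PBS; substrate 10 μM final. Incubated 37°C shaking; sampled 1, 4, 6 h, acetonitrile quench, centrifuged, supernatant lyophilised, reconstituted in water; HPLC (C18, 25°C, 5–50% acetonitrile in 0.1 M NH4OAc over 45 min) and LC/MS.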

Liver microsome [2] = assay: Drug level in human liver microsomes treated with Rp,Sp-dinulceotide-2 at 10 uM incubated up to 8 hrs by HPLC analysis; type: ADME
How it was run: (§2)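 Liver microsomes 1 mg/ml pretreated with alamethicin 10 μg/ml on ice 15 min; NADPH 1.3 mM and UDP-GlcUA 5 mM added in 1× PBS, substrate 10 μM final. Shaking bath at 37°C; aliquots at 1, 4, 6, 8 h quenched with acetonitrile, centrifuged, supernatant lyophilised and redissolved in water; analysed by C18 HPLC (5–50% acetonitrile/0.1 M NH4OAc gradient) and LC/MS.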

[3] = Half life of the compound in simulated gastric fluid by HPLC analysis; type: ADME
How it was run: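 Stock of 2 mg/100 µl in DMSO; 10 µl added to 200 µl simulated gastric fluid (NaCl, porcine pepsin, HCl, pH 1.2) or simulated intestinal fluid (KH2PO4, NaOH, pancreatin, pH 6.8), 37°C. Aliquots at 15 min, 30 min, 1 h, 3 h were quenched with acetonitrile (SGF neutralised to pH 7.0), centrifuged, lyophilised, reconstituted in water, analysed by C18 HPLC.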

Liver [4] = assay: Drug level in human liver S9 fraction treated with Rp,Sp-dinucleotide-2 at 10 uM by HPLC analysis; type: ADME, subcellular; conditions: s9, 10 µM; how it was run: as §1
Liver microsome [5] = assay: Drug level in human liver microsomes treated with Rp,Sp-dinulceotide-2 at 10 uM incubated up to 8 hrs by LC/MS analysis; type: ADME; how it was run: as §2
[6] = Stability of the compound in simulated intestinal fluid by HPLC analysis; type: ADME; conditions: simulated gi fluid
How it was run: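 Simulated intestinal fluid: KH2PO4 6.8 g/l with NaOH, pancreatin 10 g/l, pH 6.8. DMSO stock (2 mg/100 μl), 10 μl added to 200 μl SIF, 37°C; aliquots at 15 min, 30 min, 1 h, 3 h quenched with acetonitrile, centrifuged, supernatant lyophilised, reconstituted in water, analysed by C18 HPLC.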

[7] = (§3) Drug metabolism in human liver S9 fraction assessed as Rp,Sp-dinucleotide-1 (O-((2R,3S,5R)-5-(6-amino-9H-purin-9-yl)-3-hydroxytetrahydrofuran-2-yl)methyl O-(2R,3R,4R,5R)-5-(2,4-dioxo-3,4-dihydropyrimidin-1(2H)-yl)-2-(hydroxymethyl)-4-methoxytetrahydrofuran-3-yl S-hydrogen phosphorothioate) metabolite formation at 10 uM by HPLC analysis; type: ADME, subcellular; conditions: s9, 10 µM
How it was run: (§4)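 Pooled human liver S9 (1 mg/ml) pretreated 15 min on ice with alamethicin (10 µg/ml). Incubated with prodrug (10 µM), NADPH 1.3 mM, UDP-GlcUA 5 mM, S-adenosylmethionine 0.1 mM, PAPS 0.1 mM and acetyl-CoA 1 mM in PBS at 37°C with shaking. Sampled at 1, 4 and 6 h, acetonitrile-quenched, then analysed by HPLC and LC/MS.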

Liver microsome [8] = assay: as §3, with “microsomes” for “S9 fraction”, “uM incubated up to 8 hrs” for “uM”; type: ADME
How it was run: (§5)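 Microsomes (1 mg/ml) pretreated 15 min on ice with alamethicin (10 µg/ml). Incubated with prodrug (10 µM final), NADPH 1.3 mM and UDP-GlcUA 5 mM in PBS at 37°C with shaking. Sampled at 1, 4, 6 and 8 h and quenched with acetonitrile. Supernatant lyophilised, reconstituted in water, analysed by C18 HPLC and by LC/MS.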

[9] = as §3, with “LC/MS” for “HPLC”; type: ADME, subcellular; conditions: s9, 10 µM; how it was run: as §4
[10] = Time for almost complete conversion of the compound to 1 in simulated intestinal fluid by HPLC analysis
Liver microsome [11] = assay: as §3, with “microsomes” for “S9 fraction”, “uM incubated up to 8 hrs” for “uM”, “LC/MS” for “HPLC”; type: ADME; how it was run: as §5

SMILES: CO[C@@H]1[C@H](OP(=O)(S)OC[C@H]2O[C@@H](n3cnc4c(N)ncnc43)C[C@@H]2O)[C@@H](CO)O[C@H]1n1ccc(=O)[nH]c1=O (some centres not stated) [INARIGIVIR]
- Drug metabolism (Liver [1]): metabolite_detected
- Drug metabolism (Liver microsome [2]): metabolite_detected
- half-life [3]: < 0.25 h
- Drug metabolism (Liver [4]): metabolite_detected
- Drug metabolism (Liver microsome [5]): metabolite_detected
- Stability [6]: Stable

SMILES: CO[C@@H]1[C@H](OP(=O)(OC[C@H]2O[C@@H](n3cnc4c(N)ncnc43)C[C@@H]2O)SCOC(=O)OC(C)C)[C@@H](CO)O[C@H]1n1ccc(=O)[nH]c1=O (some centres not stated) [INARIGIVIR SOPROXIL]
- Drug metabolism [7]: metabolite_detected
- half-life [3]: > 3 h
- Drug metabolism (Liver microsome [8]): metabolite_detected
- Drug metabolism [9]: metabolite_detected
- time for complete conversion [10]: 180 min
- Drug metabolism (Liver microsome [11]): metabolite_detected
